pIC50: −log10 of the molar value. The source made the active and inactive calls. The calls are words filed in the database; no cut-off is given here.
Experiments:
COLO 320DM = assay: Antiproliferative activity against human COLO 320DM cells assessed as inhibition of cell proliferation incubated for 3 days by CellTiter-Glo Luminescent Cell Viability Assay; format: functional, cell-based; conditions: 72 h
Method in brief: (§1)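 Cancer cell lines seeded in 384-well plates on day 1; compound added on day 2 and left for 3 days. On day 5 all medium was aspirated, and viable cells were quantified by CellTiter-Glo luminescence, which measures cellular ATP. Dose-dependent effects on proliferation were determined.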

NCI-H2347 = assay: Antiproliferative activity against human NCI-H2347 cells assessed as inhibition of cell proliferation incubated for 3 days by CellTiter-Glo Luminescent Cell Viability Assay; format: functional, cell-based; conditions: NCI-H2347, 72 h
Method in brief: (§2)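 Cells of each line were plated in 384-well plates on day 1 and exposed to compound from day 2 for 3 days. On day 5 all medium was aspirated. Viable cell number was read by CellTiter-Glo luminescence, which quantifies cellular ATP.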

CFPAC-1 = assay: Antiproliferative activity against human CFPAC-1 cells assessed as inhibition of cell proliferation incubated for 3 days by CellTiter-Glo Luminescent Cell Viability Assay; format: functional, cell-based; conditions: CFPAC-1, 72 h; method in brief: as §1
NCI-H2087 = assay: Inhibition of anchorage independent cell growth in human NCI-H2087 cells incubated for 6 days by Alamar blue reagent based fluorescence plate reader analysis; format: functional; conditions: NCI-H2087, 144 h
SK-BR-3 = assay: Antiproliferative activity against human SK-BR-3 cells assessed as inhibition of cell proliferation incubated for 3 days by CellTiter-Glo Luminescent Cell Viability Assay; format: functional, cell-based; conditions: SK-BR-3, 72 h; method in brief: as §2
HCT-116 [1] = assay: Antitumor activity against human HCT-116 cells xenografted in nude mouse assessed as unbound drug concentration for inhibition of tumor growth at 0.12 to 3.3 mg/kg administered via pump for 9 days; format: functional; conditions: dose 0.12-3.3 mg/kg; time 9 day
DLD-1 [2] = assay: Antitumor activity against PAK4 -/+ human DLD-1 cells xenografted in nude mouse assessed as tumor growth inhibition at 20 mg/kg, po administered once daily for 9 to 18 days relative to control; format: functional; conditions: time 9-18 day, read-out: TGI
Method in brief: (§3)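 Tumor cells were implanted s.c. into the right flank of female nu/nu nude mice aged 6–8 weeks. Animals were randomized into treatment groups once tumors were established (example: day 8 postimplant, about 170 mm3, animals >22 g). Compound in 0.5% methylcellulose was given by oral gavage. Tumors were measured with calipers two to three times per week.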

[3] = biological target: Tyrosine-protein kinase Fyn (Homo sapiens, UniProt P06241); assay: Inhibition of human FYN in presence of ATP relative to control; conditions: concentration not given here
Sequence of Tyrosine-protein kinase Fyn (P06241 2-537 limits assumed): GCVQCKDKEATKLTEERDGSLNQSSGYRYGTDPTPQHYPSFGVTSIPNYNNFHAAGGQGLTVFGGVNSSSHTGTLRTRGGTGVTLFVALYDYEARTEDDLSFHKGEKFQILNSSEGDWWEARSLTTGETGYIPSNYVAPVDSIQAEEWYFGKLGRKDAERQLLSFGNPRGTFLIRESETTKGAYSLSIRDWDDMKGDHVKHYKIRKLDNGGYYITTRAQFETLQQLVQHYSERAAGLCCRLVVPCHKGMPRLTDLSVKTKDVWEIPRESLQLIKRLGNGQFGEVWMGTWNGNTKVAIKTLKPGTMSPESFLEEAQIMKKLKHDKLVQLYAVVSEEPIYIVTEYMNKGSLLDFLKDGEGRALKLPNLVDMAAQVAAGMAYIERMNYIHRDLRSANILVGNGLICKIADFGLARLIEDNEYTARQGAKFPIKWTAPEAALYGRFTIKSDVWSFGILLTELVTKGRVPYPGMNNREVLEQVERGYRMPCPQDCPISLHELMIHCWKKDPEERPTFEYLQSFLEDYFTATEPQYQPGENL

[4] = biological target: Serine/threonine-protein kinase D2 (Homo sapiens) (UniProt Q9BZL6); assay: Inhibition of human PKD2 (PRKD2) in presence of ATP relative to control; conditions: concentration not given here
Sequence of Serine/threonine-protein kinase D2 (Homo sapiens) (Q9BZL6 whole entry): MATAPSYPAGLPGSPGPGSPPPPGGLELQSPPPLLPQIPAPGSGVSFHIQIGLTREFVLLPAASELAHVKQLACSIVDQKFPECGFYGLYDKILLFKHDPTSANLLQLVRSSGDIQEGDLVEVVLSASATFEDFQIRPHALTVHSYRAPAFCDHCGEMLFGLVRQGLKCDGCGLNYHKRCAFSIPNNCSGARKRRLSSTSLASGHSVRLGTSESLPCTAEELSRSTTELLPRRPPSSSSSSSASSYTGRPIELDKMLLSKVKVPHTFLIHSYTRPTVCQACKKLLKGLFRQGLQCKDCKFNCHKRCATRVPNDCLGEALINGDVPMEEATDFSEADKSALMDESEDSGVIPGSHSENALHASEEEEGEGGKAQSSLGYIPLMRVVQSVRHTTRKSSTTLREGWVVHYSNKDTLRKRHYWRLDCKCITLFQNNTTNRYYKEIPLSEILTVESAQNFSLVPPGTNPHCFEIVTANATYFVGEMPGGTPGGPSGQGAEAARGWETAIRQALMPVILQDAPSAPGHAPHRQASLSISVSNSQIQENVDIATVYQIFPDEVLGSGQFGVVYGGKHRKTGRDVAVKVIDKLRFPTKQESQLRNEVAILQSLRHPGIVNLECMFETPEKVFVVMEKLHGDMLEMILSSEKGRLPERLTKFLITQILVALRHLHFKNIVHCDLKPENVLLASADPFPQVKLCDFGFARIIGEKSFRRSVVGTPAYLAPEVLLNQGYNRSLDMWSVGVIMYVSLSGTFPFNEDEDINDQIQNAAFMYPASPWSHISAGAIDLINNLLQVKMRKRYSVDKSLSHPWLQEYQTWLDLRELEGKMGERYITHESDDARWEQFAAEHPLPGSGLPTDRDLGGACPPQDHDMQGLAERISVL

[5] = biological target: Serine/threonine-protein kinase Chk2 (Homo sapiens, UniProt O96017); assay: Inhibition of human CHK2 in presence of ATP
Sequence of Serine/threonine-protein kinase Chk2 (O96017 whole entry): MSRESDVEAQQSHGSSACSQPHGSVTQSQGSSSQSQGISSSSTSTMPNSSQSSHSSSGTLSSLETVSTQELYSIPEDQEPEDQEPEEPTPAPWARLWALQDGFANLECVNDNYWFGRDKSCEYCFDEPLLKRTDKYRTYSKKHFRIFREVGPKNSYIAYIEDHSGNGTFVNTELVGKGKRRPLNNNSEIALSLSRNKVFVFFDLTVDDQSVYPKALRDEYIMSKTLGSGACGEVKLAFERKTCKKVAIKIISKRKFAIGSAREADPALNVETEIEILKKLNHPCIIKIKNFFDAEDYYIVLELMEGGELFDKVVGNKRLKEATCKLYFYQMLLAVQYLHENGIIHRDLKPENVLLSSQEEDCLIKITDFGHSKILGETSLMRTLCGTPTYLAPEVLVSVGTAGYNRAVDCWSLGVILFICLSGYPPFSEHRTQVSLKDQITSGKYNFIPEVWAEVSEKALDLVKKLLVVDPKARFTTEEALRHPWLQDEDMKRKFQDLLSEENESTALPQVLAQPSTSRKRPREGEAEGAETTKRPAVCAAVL

[6] = biological target: Protein kinase C beta type (Homo sapiens, UniProt P05771); assay: Inhibition of human PKCbeta1 in presence of ATP by cellular assay
Sequence of Protein kinase C beta type (P05771 whole entry): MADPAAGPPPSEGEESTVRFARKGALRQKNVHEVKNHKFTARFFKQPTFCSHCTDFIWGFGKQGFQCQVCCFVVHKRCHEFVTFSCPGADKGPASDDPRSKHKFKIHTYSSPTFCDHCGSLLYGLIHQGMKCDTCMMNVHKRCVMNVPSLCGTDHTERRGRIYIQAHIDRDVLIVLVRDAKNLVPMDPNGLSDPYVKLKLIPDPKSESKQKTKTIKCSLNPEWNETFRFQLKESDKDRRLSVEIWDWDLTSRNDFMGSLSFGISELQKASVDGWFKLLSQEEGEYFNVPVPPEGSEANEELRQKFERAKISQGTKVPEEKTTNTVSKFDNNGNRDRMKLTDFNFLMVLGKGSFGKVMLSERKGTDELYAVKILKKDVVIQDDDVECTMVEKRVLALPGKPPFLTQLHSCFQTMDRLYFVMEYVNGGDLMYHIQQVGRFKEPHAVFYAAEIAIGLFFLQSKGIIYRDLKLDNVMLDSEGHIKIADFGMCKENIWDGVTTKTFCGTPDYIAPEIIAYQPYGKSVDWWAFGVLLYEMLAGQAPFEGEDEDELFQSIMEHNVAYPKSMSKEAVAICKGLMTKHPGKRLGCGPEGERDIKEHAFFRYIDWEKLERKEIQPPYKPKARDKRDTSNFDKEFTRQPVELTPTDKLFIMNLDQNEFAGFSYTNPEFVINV

[7] = biological target: T1, Serine/threonine-protein kinase D1 (Homo sapiens, UniProt Q15139); assay: Inhibition of human PKCmu in presence of ATP by cellular assay
T1 sequence (Q15139 whole entry): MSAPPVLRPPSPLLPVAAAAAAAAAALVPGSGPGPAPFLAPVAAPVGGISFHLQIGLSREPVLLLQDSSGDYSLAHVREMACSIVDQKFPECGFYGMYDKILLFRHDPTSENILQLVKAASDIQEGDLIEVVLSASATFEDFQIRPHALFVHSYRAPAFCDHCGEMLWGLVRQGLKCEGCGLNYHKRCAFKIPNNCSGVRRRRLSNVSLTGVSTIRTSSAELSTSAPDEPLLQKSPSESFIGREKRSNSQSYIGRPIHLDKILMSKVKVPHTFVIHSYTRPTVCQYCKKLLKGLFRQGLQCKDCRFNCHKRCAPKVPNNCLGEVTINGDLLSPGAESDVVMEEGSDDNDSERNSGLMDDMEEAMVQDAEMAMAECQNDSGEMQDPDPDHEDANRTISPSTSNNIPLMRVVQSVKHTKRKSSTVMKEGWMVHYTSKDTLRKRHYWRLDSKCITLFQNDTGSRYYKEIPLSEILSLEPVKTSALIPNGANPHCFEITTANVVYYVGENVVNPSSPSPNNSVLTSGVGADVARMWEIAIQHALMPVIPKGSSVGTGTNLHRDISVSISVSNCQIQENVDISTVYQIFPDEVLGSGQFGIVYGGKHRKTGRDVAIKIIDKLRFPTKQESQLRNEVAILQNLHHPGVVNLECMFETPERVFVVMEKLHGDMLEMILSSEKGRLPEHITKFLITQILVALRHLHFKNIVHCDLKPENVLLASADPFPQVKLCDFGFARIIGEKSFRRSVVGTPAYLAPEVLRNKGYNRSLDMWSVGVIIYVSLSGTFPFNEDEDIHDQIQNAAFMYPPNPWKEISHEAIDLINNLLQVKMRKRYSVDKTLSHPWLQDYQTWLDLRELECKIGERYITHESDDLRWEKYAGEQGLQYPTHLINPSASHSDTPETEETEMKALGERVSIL

[8] = Inhibition of YFP/YFP variant coding sequence fused p53/Pin1 (unknown origin) expressed in HEK293 cells incubated for 8 to 24 hrs by fluorescence based analysis; format: cell-based, Homo sapiens
HCT-116 [9] = assay: Downregulation of camptothecin-induced p53 level in human HCT-116 cells at 1 uM preincubated with compound for 15 mins followed by camptothecin stimulation and measured after 20 hrs by Western blot analysis; format: functional, cell-based; conditions: time 20.25 hrs
DLD-1 [10] = assay: Antitumor activity against PAK4 -/+ human DLD-1 cells xenografted in nude mouse assessed as tumor growth inhibition at 10 mg/kg, po administered once daily for 9 to 18 days relative to control; format: functional; conditions: time 9-18 day, read-out: TGI; method in brief: as §3
M24met = assay: Antitumor activity against human M24met cells xenografted in nude mouse assessed as tumor growth inhibition at 7.5 mg/kg, po administered once daily for 9 to 18 days relative to control; format: functional; conditions: time 9-18 day, read-out: TGI
GTL 16 cell line = assay: Antitumor activity against human GTL-16 cell line xenografted in nude mouse assessed as tumor growth inhibition at 20 mg/kg, po administered once daily for 9 to 18 days relative to control; format: functional; conditions: time 9-18 day, read-out: TGI; method in brief: as §3
[11] = Drug concentration in nude mouse plasma xenografted with human HCT-116 cells at 1.1 mg/kg administered via pump for 9 days by LC-MS/MS analysis; format: ADME, organism-based; conditions: time 9 day
HCT-116 [12] = assay: Antitumor activity against human HCT-116 cells xenografted in nude mouse assessed as inhibition of [3H]FLT uptake at 25 mg/kg, po administered once a day for 1 day and measured after 2 hrs post [3H]FLT administration by scintillation counter analysis relative to control; format: functional; conditions: HCT-116, 24 h
Method in brief: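 HCT116 xenograft mice (tumors 300–350 mm3, n = 5 per group) received oral vehicle or compound, with harvests on days 2, 3 and 6. Isoflurane-anesthetized mice were given [3H]FLT (15 nCi/g, i.p.) 2 h before killing. Tumor and liver were weighed, solubilized and scintillation-counted. SUV = C/(ID/W), and uptake is reported as the tumor-to-liver SUV ratio.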

A549 = assay: cells; conditions: Homo sapiens, A549, 144 h

pIC50 (COLO 320DM): 6.69
pIC50 (NCI-H2347): 8.70
pIC50 (NCI-H2087): 8.87
pIC50 (SK-BR-3): 6.88
inhibition [3]: 95%
inhibition [4]: 96%
pIC50 [5]: 7.89
pIC50 [6]: 5.60
pIC50 [7]: 5.55
pIC50 [8]: 8.24
concentration at 216 h [11]: 5.6 ng/mL
pIC50 (A549): 7.56
Compound: Cc1nc(Nc2n[nH]c3c2CN(C(=O)N[C@H](CN(C)C)c2ccccc2)C3(C)C)c2sccc2n1 [PF-03758309]
pIC50 (CFPAC-1): 5.88
fIC50 (HCT-116 [1]): 0.4 nM
inhibition in vivo at 20 mg/kg (DLD-1 [2]): 0%
Activity (HCT-116 [9]): Active
inhibition in vivo at 10 mg/kg (DLD-1 [10]): 0%
inhibition in vivo at 7.5 mg/kg (M24met): 49%
inhibition in vivo at 20 mg/kg (GTL 16 cell line): 28%
inhibition in vivo at 25 mg/kg (HCT-116 [12]): 33.8%
